# Assay results taken from publication PMC248471 (Biological Procedures Online, 2003).
# Read-outs that look alike come from different tables or passages of the source. No end group written: not given here.
# Key:
# recombinant human HSP72 [1] = biological target: T1, recombinant human HSP72 (Homo sapiens, UniProt P0DMV8); assay: BIAcore SPR peptide binding to high-density immobilized HSP72; conditions: for binding to HSP72 (sensorgram pattern): 1 mM peptide, high HSP72 immobilization density (20,000 RU), data not shown, see reference [15]
# T1 sequence (P0DMV8 whole entry): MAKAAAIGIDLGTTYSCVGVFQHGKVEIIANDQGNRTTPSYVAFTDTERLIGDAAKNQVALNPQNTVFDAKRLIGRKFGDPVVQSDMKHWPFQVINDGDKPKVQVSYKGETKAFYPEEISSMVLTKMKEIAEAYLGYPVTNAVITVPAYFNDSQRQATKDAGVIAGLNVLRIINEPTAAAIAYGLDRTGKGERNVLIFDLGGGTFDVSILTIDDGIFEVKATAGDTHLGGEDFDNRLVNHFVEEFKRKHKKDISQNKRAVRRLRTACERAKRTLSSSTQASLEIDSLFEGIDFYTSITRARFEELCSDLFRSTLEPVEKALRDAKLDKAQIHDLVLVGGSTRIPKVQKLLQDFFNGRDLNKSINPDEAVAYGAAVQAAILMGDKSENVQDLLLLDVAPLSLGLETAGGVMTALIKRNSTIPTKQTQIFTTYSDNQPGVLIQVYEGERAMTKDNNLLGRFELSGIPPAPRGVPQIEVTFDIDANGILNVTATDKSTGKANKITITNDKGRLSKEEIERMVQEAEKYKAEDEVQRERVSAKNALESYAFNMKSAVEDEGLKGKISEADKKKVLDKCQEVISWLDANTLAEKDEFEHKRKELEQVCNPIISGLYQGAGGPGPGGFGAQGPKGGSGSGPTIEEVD
# recombinant human HSP72 [2] = biological target: T1, recombinant human HSP72; assay: BIAcore SPR kinetic analysis of peptide binding to immobilized HSP72; conditions: pH 7.4, read-out: ka (on rate)
# Summary of the method: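 Recombinant human HSP72 dialysed into 10 mM sodium acetate pH 5.0 and covalently coupled to a CM5 chip at about 10,000 RU. Peptides were dissolved in running buffer (HBS-P pH 7.4, 2.5 mM Mg acetate, 2.5 mM ATP) and injected at 25 to 200 μM. Sensorgrams were reference-channel subtracted without regeneration, then globally fitted to a 1:1 Langmuir model and judged by Chi2 and residuals.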
# [3] = system: MV transcription and genomic replication; conditions: ref [15], cited from earlier work
# [4] = system: viral RNP transcriptional activity; conditions: ATP-dependent association with CDV and MV RNP; ref [10]-[13]; cited from earlier work
# [5] = system: MV RNP (parent Ed-MV and 4D variant); format: cell-based, measles virus; conditions: recombinant virus with 4D-substituted motif; unpublished data
# [6] = system: CDV transcription and genome replication; assay: CDV viral transcription and genome replication, HSP72 responsiveness; format: cell-based, canine distemper virus (Onderstepoort strain); conditions: Onderstepoort CDV N protein (YSDKELL); unpublished observation
# IgG = assay: BIAcore SPR peptide binding to irrelevant ligand; conditions: irrelevant ligand IgG immobilized; data not shown, see reference [15]
# MV RNP-HSP72 interaction = assay: Peptide competitive inhibition of MV RNP-HSP72 interaction; format: binding, human HSP72; measles virus RNP
compound,measurement,setting,value
"CC[C@H](C)[C@H](NC(=O)[C@@H]1CCCN1C(=O)[C@@H](NC(=O)[C@H](CC(=O)O)NC(=O)[C@@H](NC(=O)[C@@H](N)CC(=O)O)[C@@H](C)O)[C@@H](C)O)C(=O)N[C@H](C(=O)N[C@@H](Cc1ccc(O)cc1)C(=O)N[C@@H](CC(N)=O)C(=O)N[C@@H](CC(=O)O)C(=O)N[C@@H](CCCNC(=N)N)C(=O)N[C@@H](CC(N)=O)C(=O)N[C@@H](CC(C)C)C(=O)N[C@@H](CC(C)C)C(=O)N[C@@H](CC(=O)O)C(=O)O)C(C)C [N, DTDTPIVYNDRNLLD]","dissociation rate from HSP72, faster in 2.5 mM than in 0.1 mM ATP","recombinant human HSP72 [1]; 400 μM N peptide, 20,000 RU HSP72, HBS-P, 2.5 mM magnesium acetate",3 times
same,kon,recombinant human HSP72 [2],357 M⁻¹ s⁻¹
"DTDTPIVYNDRDLLD [Peptide N4D, DTDTPIVYNDRDLLD]",kon,recombinant human HSP72 [2],7 M⁻¹ s⁻¹
"DTDTPIVYNDRDPLD [Peptide N3P4D, DTDTPIVYNDRDPLD]",kon,recombinant human HSP72 [2],14 M⁻¹ s⁻¹
HSP72: 72 kDa heat shock protein; major inducible member of the 70kDa family,stimulation of viral transcriptional activity (CAT reporter),"[3]; HSP72 added by transfection, wild type MV N",2-3 fold
same,response to HSP72 supplementation (CAT reporter),[3]; N protein with C-terminal 3P4D substitutions,lack a response
same,response to HSP72 supplementation (CAT reporter),[3]; N protein with C-terminal 4D substitution,lack a response
same,effect of HSP72 association on RNP,[4],increased RNP transcriptional activity
same,functional HSP72 responsiveness of 4D virus variant,[5],loss of functional HSP72 responsiveness
same,HSP72 responsiveness in viral transcription and genome replication,[6],retains HSP72 responsiveness
STSRHKKLMFKTEGP [p53],binding to HSP72 (sensorgram pattern),recombinant human HSP72 [1],progressive rise in signal observed over time
same,signal over bulk shift on IgG,IgG,signal over bulk shift was not observed
YGSLPQKAQRPQDEN [MBP],binding to HSP72 (sensorgram pattern),recombinant human HSP72 [1],"identical sensorgrams were obtained with 1 mM peptide solution and flow channels containing no ligand or flow channels containing either HSP72 or irrelevant protein (i.e., IgG) as ligand"
same,inhibition of RNP binding to HSP72,"MV RNP-HSP72 interaction; 400 μM peptide, MV RNP representing 1 nM N protein, maximal sensorgram response",18%
same,"level of inhibition of RNP-HSP72 binding, comparison",MV RNP-HSP72 interaction; 400 mM (so in the source) MBP peptide vs 5 μM N peptide,comparable to that using only 5 μM N peptide
